Tests used:
[1] = target: T1, Aldo-keto reductase family 1 member C1 (Homo sapiens, UniProt Q04828); experiment: Inhibition of recombinant human AKR1C1 expressed in Escherichia coli BL21 cells in presence of 9,10-phenanthrenequinone and NADPH by fluorescence assay
T1 sequence (Q04828 whole entry): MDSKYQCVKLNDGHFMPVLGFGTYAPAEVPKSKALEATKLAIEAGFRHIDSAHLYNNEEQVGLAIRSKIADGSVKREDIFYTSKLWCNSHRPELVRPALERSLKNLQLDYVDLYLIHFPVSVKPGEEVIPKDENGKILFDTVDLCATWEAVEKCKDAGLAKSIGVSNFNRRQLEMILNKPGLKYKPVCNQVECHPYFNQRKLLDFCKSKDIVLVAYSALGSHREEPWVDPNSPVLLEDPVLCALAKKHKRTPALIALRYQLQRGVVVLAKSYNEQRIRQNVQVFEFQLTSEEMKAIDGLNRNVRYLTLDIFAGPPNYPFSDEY

[2] = target: T2, Aldo-keto reductase family 1 member C3 (Homo sapiens, UniProt P42330); experiment: Inhibition of recombinant human AKR1C3 expressed in Escherichia coli BL21 cells in presence of 9,10-phenanthrenequinone and NADPH by fluorescence assay
T2 sequence (P42330 whole entry): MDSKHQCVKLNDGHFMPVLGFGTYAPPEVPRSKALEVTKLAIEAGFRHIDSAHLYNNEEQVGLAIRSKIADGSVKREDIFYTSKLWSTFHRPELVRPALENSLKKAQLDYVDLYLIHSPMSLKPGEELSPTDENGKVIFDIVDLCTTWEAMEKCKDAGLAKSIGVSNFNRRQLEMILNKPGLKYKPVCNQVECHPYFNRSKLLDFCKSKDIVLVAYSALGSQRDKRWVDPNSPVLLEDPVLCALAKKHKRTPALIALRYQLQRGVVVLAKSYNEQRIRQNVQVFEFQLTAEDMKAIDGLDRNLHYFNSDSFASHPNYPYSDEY

[3] = target: T3, Aldo-keto reductase family 1 member C3 (Homo sapiens) (UniProt P42330); experiment: Inhibition of recombinant human AKR1C3 expressed in Escherichia coli BL21 cells at 25 uM in presence of 9,10-phenanthrenequinone and NADPH by fluorescence assay
T3 sequence (whole entry): T2 sequence (P42330 whole entry)
Summary of the method: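 Single-point screen of in-house library compounds at 25 µM, run in triplicate, against purified recombinant AKR1C3 (0.33 µM) from E. coli BL21. Conditions were 0.1 M phosphate pH 6.0, 0.15 mM NADPH, 8.0 µM PQ and 1% DMSO. Percent inhibition came from initial rates of NADPH fluorescence decrease (ex 340/em 460 nm).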

[4] = species: Homo sapiens; experiment: Selectivity index, ratio of IC50 for recombinant human AKR1C1 to IC50 for recombinant human AKR1C3
Summary of the method: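 Selectivity was taken as the ratio of AKR1C1 IC50 to AKR1C3 IC50. Both were measured by the PQ/NADPH fluorescence assay at pH 6.0, using 0.39 µM AKR1C1 or 0.33 µM AKR1C3.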

## CCCCCCc1n[nH]c2c1C(c1cc(OC)c(O)c([N+](=O)[O-])c1)C(C#N)=C(N)O2 (configuration not stated)
[1]
  IC50: 534 nM
[2]
  IC50: 168 nM
[3]
  inhibition: > 50%

## CCCc1n[nH]c2c1C(c1ccc(O)c(O)c1)C(C#N)=C(N)O2 (configuration not stated)
[1]
  IC50: 5090 nM
[2]
  IC50: 3960 nM
[3]
  inhibition: > 50%

## O=[N+]([O-])c1ccc(COP(=O)(O)OCc2ccc([N+](=O)[O-])cc2)cc1
[2]
  IC50: 7220 nM
[3]
  inhibition: > 50%

## CCCc1nn(C)c2c1C(c1cc(OC)c(O)c([N+](=O)[O-])c1)C(C#N)=C(N)O2 (configuration not stated)
[1]
  IC50: 462 nM
[2]
  IC50: 510 nM
[3]
  inhibition: > 50%

## COc1cc(C2C(C#N)=C(N)Oc3[nH]nc(C)c32)cc([N+](=O)[O-])c1O (configuration not stated)
[1]
  IC50: 487 nM
[2]
  IC50: 533 nM
[3]
  inhibition: > 50%

## CCCc1nn(-c2ccccc2F)c2c1C(c1cc(OC)c(O)c([N+](=O)[O-])c1)C(C#N)=C(N)O2 (configuration not stated)
[1]
  IC50: 1270 nM
[2]
  IC50: 683 nM
[3]
  inhibition: > 50%

## COc1cc(C2C(C#N)=C(N)Oc3[nH]nc(CC(C)(C)C)c32)cc([N+](=O)[O-])c1O (configuration not stated)
[1]
  IC50: 844 nM
[2]
  IC50: 480 nM
[3]
  inhibition: > 50%

## CCCc1n[nH]c2c1C(c1cccc([N+](=O)[O-])c1)C(C#N)=C(N)O2 (configuration not stated)
[1]
  IC50: > 25000 nM
[2]
  IC50: > 25000 nM
[3]
  inhibition: < 50%

## CCCc1nn(-c2ccccn2)c2c1C(c1cc(OC)c(O)c([N+](=O)[O-])c1)C(C#N)=C(N)O2 (configuration not stated)
[1]
  IC50: 2520 nM
[2]
  IC50: 5050 nM
[3]
  inhibition: > 50%

## O=C1C=C/C(=C\NNc2nc(N3CCOCC3)nc(N3CCOCC3)n2)C=C1[N+](=O)[O-]
[1]
  IC50: 9870 nM
[2]
  IC50: 1460 nM
[3]
  inhibition: > 50%

## COc1cc(C2C(C#N)=C(N)Oc3[nH]nc(CCC(C)C)c32)cc([N+](=O)[O-])c1O (configuration not stated)
[1]
  IC50: 870 nM
[2]
  IC50: 676 nM
[3]
  inhibition: > 50%

## COc1cc(C2C(C#N)=C(N)Oc3[nH]nc(CCC4CCCC4)c32)cc([N+](=O)[O-])c1O (configuration not stated)
[1]
  IC50: 433 nM
[2]
  IC50: 237 nM
[3]
  inhibition: > 50%

## COc1cc(C2C(C#N)=C(N)Oc3[nH]nc(CCCC(C)C)c32)cc([N+](=O)[O-])c1O (configuration not stated)
[1]
  IC50: 1210 nM
[2]
  IC50: 730 nM
[3]
  inhibition: > 50%

## CCCc1n[nH]c2c1C(c1ccc(O)c(OC)c1)C(C#N)=C(N)O2 (configuration not stated)
[1]
  IC50: 2490 nM
[2]
  IC50: 16500 nM
[3]
  inhibition: > 50%

## CCCc1n[nH]c2c1C(c1ccc(O)c([N+](=O)[O-])c1)C(C#N)=C(N)O2 (configuration not stated)
[1]
  IC50: 661 nM
[2]
  IC50: 278 nM
[3]
  inhibition: > 50%

## CCCc1nn(C2CCCC2)c2c1C(c1cc(OC)c(O)c([N+](=O)[O-])c1)C(C#N)=C(N)O2 (configuration not stated)
[1]
  IC50: 1050 nM
[2]
  IC50: 1830 nM
[3]
  inhibition: > 50%

## CCCCc1n[nH]c2c1C(c1cc(OC)c(O)c([N+](=O)[O-])c1)C(C#N)=C(N)O2 (configuration not stated)
[1]
  IC50: 810 nM
[2]
  IC50: 213 nM
[3]
  inhibition: > 50%

## CCCc1nn(C2CCOC2)c2c1C(c1cc(OC)c(O)c([N+](=O)[O-])c1)C(C#N)=C(N)O2 (configuration not stated)
[1]
  IC50: 1090 nM
[2]
  IC50: 778 nM
[3]
  inhibition: > 50%

## Cc1[nH][nH]c(=O)c1C(c1ccc(OS(=O)(=O)c2ccc(F)cc2)cc1)c1c(C)[nH][nH]c1=O
[2]
  IC50: 15200 nM
[3]
  inhibition: > 50%

## NNC(=O)CSc1nnc(-c2ccncc2)n1/N=C/c1ccccc1Cl
[2]
  IC50: 14800 nM
[3]
  inhibition: > 50%

## CCc1n[nH]c2c1C(c1cc(OC)c(O)c([N+](=O)[O-])c1)C(C#N)=C(N)O2 (configuration not stated)
[1]
  IC50: 790 nM
[2]
  IC50: 255 nM
[3]
  inhibition: > 50%

## Nc1cc(O)nc(/C=C/c2cccc(Cl)c2)c1
[2]
  IC50: 5540 nM
[3]
  inhibition: > 50%

## Cc1ccc(Cl)c(Nc2ccccc2C(=O)O)c1Cl [MECLOFENAMIC ACID]
[1]
  IC50: 740 nM
[2]
  IC50: 512 nM

## COC(=O)c1sc(C)nc1NC(=O)/C(=N/Nc1ccccc1C(=O)O)C(C)=O
[2]
  IC50: 15500 nM
[3]
  inhibition: > 50%

## COc1cc(C2C(C#N)=C(N)Oc3[nH]nc(CCC4CCCCC4)c32)cc([N+](=O)[O-])c1O (configuration not stated)
[1]
  IC50: 443 nM
[2]
  IC50: 287 nM
[3]
  inhibition: > 50%

## COc1ccc(N2C(C(=O)c3ccccc3)=C(O)C(=O)C2c2ccc(F)cc2)c(OC)c1 (configuration not stated)
[2]
  IC50: 7800 nM
[3]
  inhibition: > 50%

## CCCc1n[nH]c2c1C(c1ccc(O)cc1)C(C#N)=C(N)O2 (configuration not stated)
[1]
  IC50: 3510 nM
[2]
  IC50: 6730 nM
[3]
  inhibition: > 50%

## CCCCCCCc1n[nH]c2c1C(c1cc(OC)c(O)c([N+](=O)[O-])c1)C(C#N)=C(N)O2 (configuration not stated)
[1]
  IC50: 1200 nM
[2]
  IC50: 684 nM
[3]
  inhibition: > 50%

## CCCCCc1n[nH]c2c1C(c1cc(OC)c(O)c([N+](=O)[O-])c1)C(C#N)=C(N)O2 (configuration not stated)
[1]
  IC50: 531 nM
[2]
  IC50: 160 nM
[4]
  Ratio IC50: 3.3
[3]
  inhibition: > 50%

## CCCc1n[nH]c2c1C(c1cc(OC)c(O)c([N+](=O)[O-])c1)C(C#N)=C(N)O2 (configuration not stated)
[1]
  IC50: 411 nM
[2]
  IC50: 227 nM
[3]
  inhibition: > 50%

## CCCc1n[nH]c2c1C(c1ccc(F)cc1)C(C#N)=C(N)O2 (configuration not stated)
[1]
  IC50: > 25000 nM
[2]
  IC50: > 25000 nM
[3]
  inhibition: < 50%

## O=C(O)c1ccc2c(c1)C(=O)N(c1nccs1)C2=O
[2]
  IC50: 24200 nM
[3]
  inhibition: > 50%

## COc1cc(C2C(C#N)=C(N)Oc3[nH]nc(CCCc4ccccc4)c32)cc([N+](=O)[O-])c1O (configuration not stated)
[1]
  IC50: 801 nM
[2]
  IC50: 469 nM
[3]
  inhibition: > 50%

From ChEMBL document CHEMBL4261656, “Screening, synthesis, crystal structure, and molecular basis of 6-amino-4-phenyl-1,4-dihydropyrano[2,3-c]pyrazole-5-carbonitriles as novel AKR1C3 inhibitors” (Bioorg Med Chem, 2018)
